Here are results for 17 molecules from ChEMBL document CHEMBL1153905, “Functionalized 3-benzylidene-indolin-2-ones: inducers of NAD(P)H-quinone oxidoreductase 1 (NQO1) with antiproliferative activity” (Bioorg Med Chem, 2009).

Series [1] in a line: Cytotoxicity against mouse Hepa-1c1c7 cells after 48 hrs by MTT assay. Type of series: cell-based. The settings on record: hepa-1c1c7, 48 h. In a few lines: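 Murine hepatoma cells in α-MEM with 10% heat- and charcoal-treated fetal calf serum, passages 6–17; MTT read-out as for the cancer lines but with 48 h compound exposure. Highest concentration tested 25 µM. IC50 from survival-versus-concentration curve; mean and SD, n = 3.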

Series [2] concerns the target NAD(P)H dehydrogenase [quinone] 1 (Mus musculus) (UniProt Q64669). Description: Induction of NQO1 activity in mouse Hepa-1c1c7 cells assessed as induction ratio at 1 uM after 48 hrs by MTT assay relative to control. In kind it is cell-based. In a few lines:
(§1)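 Hepa1c1c7 cells, 10,000 per well, 24 h, were then treated 48 h (DMSO ≤0.5%). Digitonin/EDTA lysates were assayed for menadione-dependent MTT-formazan formation using a G6P/G6PDH NADPH-generating mix with FAD at pH 7.4. The reaction ran 5 min, was stopped with dicoumarol, and read at A590. Degree of induction = (A test − blank)/(A control − blank). Ratios were read off the induction–concentration plot at the EROD test concentration.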

Series [3] deals with T1, CYP1A1 (Mus musculus, UniProt P00184).
T1 sequence (P00184 whole entry): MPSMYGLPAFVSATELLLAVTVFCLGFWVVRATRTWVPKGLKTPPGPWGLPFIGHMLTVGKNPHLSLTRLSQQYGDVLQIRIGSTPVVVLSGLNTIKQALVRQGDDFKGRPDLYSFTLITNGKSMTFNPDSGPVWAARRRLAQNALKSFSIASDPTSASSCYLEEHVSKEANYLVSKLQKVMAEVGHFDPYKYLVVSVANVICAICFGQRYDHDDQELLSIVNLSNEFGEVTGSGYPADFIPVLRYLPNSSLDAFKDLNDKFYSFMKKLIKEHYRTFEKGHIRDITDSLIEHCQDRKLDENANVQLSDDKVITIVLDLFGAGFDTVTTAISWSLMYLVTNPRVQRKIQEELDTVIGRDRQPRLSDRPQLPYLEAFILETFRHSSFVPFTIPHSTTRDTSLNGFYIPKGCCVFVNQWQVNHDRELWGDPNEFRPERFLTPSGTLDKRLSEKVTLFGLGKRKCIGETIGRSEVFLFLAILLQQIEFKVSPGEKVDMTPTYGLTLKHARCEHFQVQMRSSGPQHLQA
Description: Induction of CYP1A1 activity in mouse Hepa-1c1c7 cells assessed as induction ratio at 1 uM after 48 hrs by EROD assay relative to control. In kind it is ADME, cell-based. Put shortly:
(§2)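 About 10,000 Hepa1c1c7 cells/well cultured 24 h, then compound (0.5% DMSO final) for 48 h, at roughly 4 × the concentration doubling NQO1 activity. After PBS wash, cells given 5 µM 7-ethoxyresorufin plus 2 mM salicylamide, 37 °C, 40 min; resorufin fluorescence ex 530/em 590 nm, corrected for compound fluorescence. Ratio = (treated − blank)/(DMSO control − blank); mean ± SD, n = 3.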

Series [4] concerns the target T1, CYP1A1. Description: Induction of CYP1A1 activity in mouse Hepa-1c1c7 cells assessed as induction ratio at 20 uM after 48 hrs by EROD assay relative to control. Type of series: ADME, cell-based. In a few lines: (§3)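 Hepa1c1c7 cells were seeded at 10,000 per well and grown 24 h. They were then exposed 48 h to compound (final DMSO 0.5% v/v) at about 4 × the NQO1 CD. After a PBS wash, cells got 5 µM 7-ethoxyresorufin plus 2 mM salicylamide in medium, 37 °C, 40 min. Resorufin was read at ex 530/em 590 nm, corrected for compound fluorescence. Ratio = (F treated − blank)/(F DMSO control − blank); mean ± SD, n = 3.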

The target of series [5] is NAD(P)H dehydrogenase [quinone] 1 (Mus musculus) (UniProt Q64669). Nature of the series: Induction of NQO1 activity in mouse Hepa-1c1c7 cells assessed as induction ratio at 20 uM after 48 hrs by MTT assay relative to control. In kind it is cell-based. Put shortly:
as §1
(Tetrazolium assays rely on reduction of a dye to a coloured formazan, in cell work by metabolically active cells.)

Series [6] deals with T1, CYP1A1. Nature of the series: Induction of CYP1A1 activity in mouse Hepa-1c1c7 cells assessed as induction ratio at 0.5 uM after 48 hrs by EROD assay relative to control. In kind it is ADME, cell-based. Put shortly:
as §2

Series [7] concerns the target NAD(P)H dehydrogenase [quinone] 1 (Mus musculus) (UniProt Q64669). Description: Induction of NQO1 activity in mouse Hepa-1c1c7 cells assessed as induction ratio at 0.5 uM after 48 hrs by MTT assay relative to control. In kind it is cell-based. In a few lines:
as §1

The target is the same in series [8]. Nature of the series: Induction of NQO1 activity in mouse Hepa-1c1c7 cells assessed as induction ratio at 5 uM after 48 hrs by MTT assay relative to control. In kind it is cell-based. In a few lines: as §1
The target in series [9] is T1, CYP1A1. Nature of the series: Induction of CYP1A1 activity in mouse Hepa-1c1c7 cells assessed as induction ratio at 5 uM after 48 hrs by EROD assay relative to control. In kind it is ADME, cell-based. In a few lines:
as §3

The target in series [10] is T1, CYP1A1. Description: Induction of CYP1A1 activity in mouse Hepa-1c1c7 cells assessed as induction ratio at 2.5 uM after 48 hrs by EROD assay relative to control. In kind it is ADME, cell-based. Put shortly: as §3
Series [11] deals with NAD(P)H dehydrogenase [quinone] 1 (Mus musculus) (UniProt Q64669). Description: Induction of NQO1 activity in mouse Hepa-1c1c7 cells assessed as induction ratio at 2.5 uM after 48 hrs by MTT assay relative to control. Type of series: cell-based. In a few lines: as §1
Series [12] has as its target T1, CYP1A1. Nature of the series: Induction of CYP1A1 activity in mouse Hepa-1c1c7 cells assessed as induction ratio at 7.5 uM after 48 hrs by EROD assay relative to control. In kind it is ADME, cell-based. Put shortly: as §3
Series [13] addresses NAD(P)H dehydrogenase [quinone] 1 (Mus musculus) (UniProt Q64669). Nature of the series: Induction of NQO1 activity in mouse Hepa-1c1c7 cells assessed as induction ratio at 7.5 uM after 48 hrs by MTT assay relative to control. In kind it is cell-based. Put shortly:
as §1

Series [14] relates to HCT-116. Nature of the series: Antiproliferative activity against human HCT116 cells after 72 hrs by MTT assay. Type of series: functional, cell-based. The settings on record: HCT-116, 72 h. Put shortly:
(§4)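 Cells seeded at 10,000 (MCF7), 4000 (HCT116) or 5000 (CCL186) per well and grown 24 h; MCF7 and CCL186 in EMEM with pyruvate, glutamine, 10% FBS; HCT116 in McCoy's 5A with 10% FBS. Compounds from DMSO stocks (≤1% DMSO final), 72 h exposure; MTT 0.5 mg/ml for 3 h, formazan in DMSO read at 590 nm. IC50 from sigmoidal survival curve, three separate occasions.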

Series [15] deals with MCF7. Description: Antiproliferative activity against human MCF7 cells after 72 hrs by MTT assay. Type of series: functional, cell-based. The settings on record: MCF7, 72 h. Put shortly: as §4
Series [16] in a line: Antiproliferative activity against human CCL186 cells after 72 hrs by MTT assay. Conditions: CCL186, 72 h. Type of series: cell-based. In a few lines: as §4
The test system of series [17] is MCF7. Description: Selectivity ratio of IC50 for human CCL186 cells to IC50 for human MCF7 cells. In a few lines:
(§5)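 MTT assay. MCF7 and CCL186 cells were grown in EMEM/10% FBS, HCT116 in McCoy's 5A/10% FBS. Seeding was 10,000 (MCF7), 4000 (HCT116) and 5000 (CCL186) cells per well, 24 h. Compound exposure was 72 h, DMSO ≤1% final. MTT 0.5 mg/ml for 3 h, formazan dissolved in DMSO, A590. IC50 came from sigmoidal survival curves, with 3 separate occasions per concentration. Ratio = IC50 CCL186 / IC50 of the cancer line.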

A short description of series [18]: Selectivity ratio of IC50 for human CCL186 cells to IC50 for human HCT116 cells. Conditions: CCL186 cells and HCT116 cells, read-out: Ratio IC50. Type of series: ADME, cell-based, HCT-116. Put shortly: as §5

Sequence of NAD(P)H dehydrogenase [quinone] 1 (Mus musculus) (Q64669 whole entry): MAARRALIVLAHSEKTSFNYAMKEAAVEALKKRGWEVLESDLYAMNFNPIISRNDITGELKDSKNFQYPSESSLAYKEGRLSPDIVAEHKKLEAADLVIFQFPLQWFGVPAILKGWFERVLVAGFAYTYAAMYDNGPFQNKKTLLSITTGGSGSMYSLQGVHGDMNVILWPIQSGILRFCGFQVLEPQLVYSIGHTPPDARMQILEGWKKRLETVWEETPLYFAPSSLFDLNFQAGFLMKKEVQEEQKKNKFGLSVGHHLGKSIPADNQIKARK

`COc1cccc(/C=C2/C(=O)Nc3cc(F)ccc32)c1` yielded a 50% inhibitory concentration (IC50) in [1] of 9.8 µM. In series [2], the Ratio stood at 3.21. Further, the fold induction at 48 h, 1 µM in series [3] turned out to be 1.25.

Regarding `O=C1Nc2ccccc2/C1=C\c1ccccc1O`, in series [4], the fold induction at 48 h, 20 µM came to 1.02. Besides, in [1], the IC50 was greater than 25 µM. For the same molecule, the Ratio in series [5] came to 3.35.

On to `COc1ccc(/C=C2/C(=O)Nc3cc(F)ccc32)cc1O`, for which the fold induction at 48 h, 0.5 µM in [6] was determined as 2.05. In series [1], this molecule had a concentration for half-maximal inhibition (IC50) of 15.6 µM. In series [7], the Ratio worked out at 4.1.

Turning to `O=C1Nc2ccccc2/C1=C\c1ccccc1`, the IC50 in series [1] is greater than 25 µM. Moreover, in [8], the Ratio came to 5.13. For the same molecule, in series [9], the fold induction at 48 h, 5 µM came out at 1.01.

As for `COc1cccc(/C=C2/C(=O)Nc3ccc(Cl)cc32)c1`, the fold induction at 48 h, 2.5 µM in [10] is 1.32. For the same molecule, in series [1], the IC50 was 17.5 µM. Further, in series [11], the Ratio was found to be 4.34.

In the case of `CCc1ccc(/C=C2/C(=O)Nc3ccccc32)cc1`, the fold induction at 48 h, 7.5 µM in series [12] was determined as 1.08. In addition, the half-maximal inhibitory concentration (IC50) in series [1] was greater than 25 µM. Also, the Ratio in series [13] came out at 4.96.

On to `O=C1Nc2ccccc2/C1=C\c1ccc2ccccc2c1`, for which the fold induction at 48 h, 2.5 µM in series [10] was found to be 1.06. This molecule also displayed an IC50 in series [1] greater than 25 µM. For the same molecule, the Ratio in series [11] was determined as 4.61.

As to `COc1cc(/C=C2/C(=O)Nc3ccccc32)cc(OC)c1`, the IC50 amounted to 5.8 µM in series [14], 10.5 µM in series [15], 23.6 µM in series [16] and 16 µM in series [1]. In addition, in series [17], the “Ratio IC50” value worked out at 4.1. In addition, the selectivity ratio in series [18] is 2.2.

In the case of `O=C1Nc2ccccc2/C1=C\c1ccccc1C(F)(F)F`, in [4], the fold induction at 48 h, 20 µM was 1.2. Moreover, the IC50 in [1] is greater than 25 µM. Moreover, in series [5], the Ratio stood at 2.96.

In turn, `COc1cccc(/C=C2/C(=O)Nc3ccccc32)c1` gave a half-inhibitory concentration (IC50) in series [1] greater than 25 µM. For the same molecule, the Ratio in [2] was found to be 4.21. The fold induction at 48 h, 1 µM in [3] was determined as 1.26.

As to `O=C1Nc2ccccc2/C1=C\c1cccc(F)c1`, the fold induction at 48 h, 7.5 µM in series [12] was 1.11. For the same molecule, the IC50 in series [1] is greater than 25 µM. Besides, the Ratio in series [13] was determined as 4.19.

In turn, `N#Cc1ccc(/C=C2/C(=O)Nc3ccccc32)cc1` registered an IC50 in series [1] greater than 25 µM.

With `O=C1Nc2ccccc2/C1=C\c1ccc(F)cc1`, the fold induction at 48 h, 20 µM in series [4] is 1.64. Besides, the 50% inhibitory concentration (IC50) in series [1] is greater than 25 µM. In addition, the Ratio in [5] amounted to 5.69.

For the molecule `Cc1ccc(/C=C2/C(=O)Nc3ccccc32)cc1`, the fold induction at 48 h, 7.5 µM in series [12] amounted to 1.07. The molecule also had an IC50 in [1] greater than 25 µM. Moreover, the Ratio in series [13] amounted to 3.05.

For the molecule `O=C1Nc2ccccc2/C1=C\c1c[nH]c2ccccc12`, the IC50 in [1] is greater than 25 µM. Besides, the Ratio in series [2] amounted to 4.33. The fold induction at 48 h, 1 µM in [3] is 1.28.

As to `Cc1ccc(CC2C(=O)Nc3ccccc32)cc1` (stereo not given), the IC50 in [1] was greater than 25 µM.

For the molecule `O=C1Nc2ccccc2/C1=C\c1cc(O)cc(O)c1`, the fold induction at 48 h, 20 µM in series [4] was determined as 1.04. Moreover, in [1], the IC50 is greater than 25 µM. Further, the Ratio in series [5] worked out at 3.82.

As usually defined, the IC50 is the midpoint of a concentration-inhibition curve. Low readings indicate greater potency, high ones weaker potency. The term fold induction denotes the signal under treatment as a multiple of the control signal.
